{
  "source": "paper PMC12123727",
  "about": "(BMC Cancer, 2025)",
  "assay": "Phase 1 safety evaluation",
  "assay_type": "in vivo, human",
  "settings": "for tolerability: Chinese patients with r/r B cell NHL, 40-80 mg BID",
  "procedure,_shortened": "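3 + 3 escalation of oral test compound, 40, 60 or 80 mg BID 4 h apart, 7 days on and 7 off, after a single dose on D-3. Investigators graded AEs at every visit per CTCAE v5.0. DLT was assessed over cycle 1 and covered grade 4 cytopenias, febrile or bleeding grade ≥3 cytopenias, and grade ≥3 non-hematological toxicity. Safety set: ≥1 dose and ≥1 safety evaluation.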",
  "data": [
    {"smiles": "CN(C)Cc1c(C(=O)NCCOc2ccc(C(=O)NO)cc2)oc2ccccc12", "note": "[abexinostat, Abexinostat]", "values": [
      {"measurement": "TEAE: Hypertriglyceridemia", "setting": "60 mg BID (n = 3), Any grade", "result": "2 (66.7) n (%)"},
      {"measurement": "TEAE: Hyperuricemia", "setting": "60 mg BID (n = 3), Any grade", "result": "1 (33.3) n (%)"},
      {"measurement": "TEAE: Hypoalbuminemia", "setting": "60 mg BID (n = 3), Any grade", "result": "2 (66.7) n (%)"},
      {"measurement": "TEAE: Hypoproteinemia", "setting": "60 mg BID (n = 3), Any grade", "result": "2 (66.7) n (%)"},
      {"measurement": "TEAE: Leukopenia", "setting": "60 mg BID (n = 3), Any grade", "result": "1 (33.3) n (%)"},
      {"measurement": "TEAE: Lymphopenia", "setting": "60 mg BID (n = 3), Any grade", "result": "1 (33.3) n (%)"},
      {"measurement": "TEAE: Nausea", "setting": "60 mg BID (n = 3), Any grade", "result": "1 (33.3) n (%)"},
      {"measurement": "TEAE: Neutropenia", "setting": "60 mg BID (n = 3), Any grade", "result": "1 (33.3) n (%)"},
      {"measurement": "TEAE: Thrombocytopenia", "setting": "60 mg BID (n = 3), Any grade", "result": "2 (66.7) n (%)"},
      {"measurement": "TEAE: Urinary white blood cell positivity", "setting": "60 mg BID (n = 3), Any grade", "result": "1 (33.3) n (%)"},
      {"measurement": "TEAE: Any TEAEs", "setting": "60 mg BID (n = 3), ≥ Grade 3", "result": "2 (66.7) n (%)"},
      {"measurement": "TEAE: Hypertriglyceridemia", "setting": "60 mg BID (n = 3), ≥ Grade 3", "result": "1 (33.3) n (%)"},
      {"measurement": "TEAE: Thrombocytopenia", "setting": "60 mg BID (n = 3), ≥ Grade 3", "result": "1 (33.3) n (%)"},
      {"measurement": "Dose interruption", "setting": "60 mg BID group, due to thrombocytopenia", "result": "one patient"},
      {"measurement": "Dose reduction due to TEAEs", "setting": "60 mg BID group, thrombocytopenia", "result": "one patient"},
      {"measurement": "TEAE: Abnormal ST segment on electrocardiogram", "setting": "80 mg BID (n = 4), Any grade", "result": "2 (50.0) n (%)"},
      {"measurement": "TEAE: Abnormal T-wave on electrocardiogram", "setting": "80 mg BID (n = 4), Any grade", "result": "3 (75.0) n (%)"},
      {"measurement": "TEAE: Anemia", "setting": "80 mg BID (n = 4), Any grade", "result": "2 (50.0) n (%)"},
      {"measurement": "TEAE: Any TEAEs", "setting": "80 mg BID (n = 4), Any grade", "result": "4 (100) n (%)"},
      {"measurement": "TEAE: Diarrhea", "setting": "80 mg BID (n = 4), Any grade", "result": "3 (75.0) n (%)"},
      {"measurement": "TEAE: Elevated low-density lipoprotein", "setting": "80 mg BID (n = 4), Any grade", "result": "0 n (%)"},
      {"measurement": "TEAE: Elevated α-hydroxybutyrate dehydrogenase", "setting": "80 mg BID (n = 4), Any grade", "result": "1 (25.0) n (%)"},
      {"measurement": "TEAE: Fatigue", "setting": "80 mg BID (n = 4), Any grade", "result": "2 (50.0) n (%)"},
      {"measurement": "TEAE: Hypercholesterolemia", "setting": "80 mg BID (n = 4), Any grade", "result": "1 (25.0) n (%)"},
      {"measurement": "TEAE: Hyperglycemia", "setting": "80 mg BID (n = 4), Any grade", "result": "2 (50.0) n (%)"},
      {"measurement": "TEAE: Hypertriglyceridemia", "setting": "80 mg BID (n = 4), Any grade", "result": "3 (75.0) n (%)"},
      {"measurement": "TEAE: Hyperuricemia", "setting": "80 mg BID (n = 4), Any grade", "result": "1 (25.0) n (%)"},
      {"measurement": "TEAE: Hypoalbuminemia", "setting": "80 mg BID (n = 4), Any grade", "result": "1 (25.0) n (%)"},
      {"measurement": "TEAE: Hypoproteinemia", "setting": "80 mg BID (n = 4), Any grade", "result": "2 (50.0) n (%)"},
      {"measurement": "TEAE: Leukopenia", "setting": "80 mg BID (n = 4), Any grade", "result": "3 (75.0) n (%)"},
      {"measurement": "TEAE: Lymphopenia", "setting": "80 mg BID (n = 4), Any grade", "result": "2 (50.0) n (%)"},
      {"measurement": "TEAE: Nausea", "setting": "80 mg BID (n = 4), Any grade", "result": "2 (50.0) n (%)"},
      {"measurement": "TEAE: Neutropenia", "setting": "80 mg BID (n = 4), Any grade", "result": "3 (75.0) n (%)"},
      {"measurement": "TEAE: Thrombocytopenia", "setting": "80 mg BID (n = 4), Any grade", "result": "1 (25.0) n (%)"},
      {"measurement": "TEAE: Urinary white blood cell positivity", "setting": "80 mg BID (n = 4), Any grade", "result": "1 (25.0) n (%)"},
      {"measurement": "TEAE: Any TEAEs", "setting": "80 mg BID (n = 4), ≥ Grade 3", "result": "2 (50.0) n (%)"},
      {"measurement": "TEAE: Hyperglycemia", "setting": "80 mg BID (n = 4), ≥ Grade 3", "result": "1 (25.0) n (%)"},
      {"measurement": "TEAE: Hypertriglyceridemia", "setting": "80 mg BID (n = 4), ≥ Grade 3", "result": "2 (50.0) n (%)"},
      {"measurement": "Dose reduction due to TEAEs", "setting": "80 mg BID group, QTc interval prolongation", "result": "one patient"},
      {"measurement": "recommended phase 2 dose (RP2D)", "setting": "7 days on, 7 days off, oral", "result": 80, "unit": "mg BID"},
      {"measurement": "tolerability", "result": "well-tolerated"},
      {"measurement": "tolerability", "setting": "listed as Abexinostat", "result": "favorable tolerability"},
      {"measurement": "TEAE: Abnormal ST segment on electrocardiogram", "setting": "Total (n = 11), Any grade", "result": "3 (27.3) n (%)"},
      {"measurement": "TEAE: Abnormal T-wave on electrocardiogram", "setting": "Total (n = 11), Any grade", "result": "4 (36.4) n (%)"},
      {"measurement": "TEAE: Anemia", "setting": "Total (n = 11), Any grade", "result": "4 (36.4) n (%)"},
      {"measurement": "TEAE: Any TEAEs", "setting": "Total (n = 11), Any grade", "result": "11 (100) n (%)"},
      {"measurement": "TEAE: Diarrhea", "setting": "Total (n = 11), Any grade", "result": "4 (36.4) n (%)"},
      {"measurement": "TEAE: Elevated low-density lipoprotein", "setting": "Total (n = 11), Any grade", "result": "3 (27.3) n (%)"},
      {"measurement": "TEAE: Elevated α-hydroxybutyrate dehydrogenase", "setting": "Total (n = 11), Any grade", "result": "3 (27.3) n (%)"},
      {"measurement": "TEAE: Fatigue", "setting": "Total (n = 11), Any grade", "result": "4 (36.4) n (%)"},
      {"measurement": "TEAE: Hypercholesterolemia", "setting": "Total (n = 11), Any grade", "result": "3 (27.3) n (%)"},
      {"measurement": "TEAE: Hyperglycemia", "setting": "Total (n = 11), Any grade", "result": "3 (27.3) n (%)"},
      {"measurement": "TEAE: Hypertriglyceridemia", "setting": "Total (n = 11), Any grade", "result": "6 (54.5) n (%)"},
      {"measurement": "TEAE: Hyperuricemia", "setting": "Total (n = 11), Any grade", "result": "3 (27.3) n (%)"},
      {"measurement": "TEAE: Hypoalbuminemia", "setting": "Total (n = 11), Any grade", "result": "5 (45.5) n (%)"},
      {"measurement": "TEAE: Hypoproteinemia", "setting": "Total (n = 11), Any grade", "result": "5 (45.5) n (%)"},
      {"measurement": "TEAE: Leukopenia", "setting": "Total (n = 11), Any grade", "result": "4 (36.4) n (%)"},
      {"measurement": "TEAE: Lymphopenia", "setting": "Total (n = 11), Any grade", "result": "3 (27.3) n (%)"},
      {"measurement": "TEAE: Nausea", "setting": "Total (n = 11), Any grade", "result": "3 (27.3) n (%)"},
      {"measurement": "TEAE: Neutropenia", "setting": "Total (n = 11), Any grade", "result": "5 (45.5) n (%)"},
      {"measurement": "TEAE: Thrombocytopenia", "setting": "Total (n = 11), Any grade", "result": "5 (45.5) n (%)"},
      {"measurement": "TEAE: Urinary white blood cell positivity", "setting": "Total (n = 11), Any grade", "result": "3 (27.3) n (%)"},
      {"measurement": "TEAE: Any TEAEs", "setting": "Total (n = 11), ≥ Grade 3", "result": "5 (45.5) n (%)"},
      {"measurement": "TEAE: Hyperglycemia", "setting": "Total (n = 11), ≥ Grade 3", "result": "1 (9.1) n (%)"},
      {"measurement": "TEAE: Hypertriglyceridemia", "setting": "Total (n = 11), ≥ Grade 3", "result": "3 (27.3) n (%)"},
      {"measurement": "TEAE: Thrombocytopenia", "setting": "Total (n = 11), ≥ Grade 3", "result": "2 (18.2) n (%)"},
      {"measurement": "dose limiting toxicity (DLT)", "setting": "dose escalation 40, 60, 80 mg BID, assessed after cycle 1", "result": "No DLT"},
      {"measurement": "≥ grade 3 thrombocytopenia", "setting": "safety set, all doses, 2/11 (abstract: grade 3)", "result": 18.2, "unit": "%"},
      {"measurement": "≥ grade 3 hypertriglyceridemia", "setting": "safety set, all doses, 3/11 (abstract: grade 3)", "result": 27.3, "unit": "%"},
      {"measurement": "any grade TEAE: abnormal T wave on electrocardiogram", "setting": "safety set, all doses, 4/11", "result": 36.4, "unit": "%"},
      {"measurement": "any grade TEAE: anemia", "setting": "safety set, all doses, 4/11", "result": 36.4, "unit": "%"},
      {"measurement": "any grade TEAE: diarrhea", "setting": "safety set, all doses, 4/11", "result": 36.4, "unit": "%"},
      {"measurement": "any grade TEAE: fatigue", "setting": "safety set, all doses, 4/11", "result": 36.4, "unit": "%"},
      {"measurement": "any grade TEAE: leukopenia", "setting": "safety set, all doses, 4/11", "result": 36.4, "unit": "%"},
      {"measurement": "any grade TEAE: hypoalbuminemia", "setting": "safety set, all doses, 5/11", "result": 45.5, "unit": "%"},
      {"measurement": "any grade TEAE: hypoproteinemia", "setting": "safety set, all doses, 5/11", "result": 45.5, "unit": "%"},
      {"measurement": "any grade TEAE: neutropenia", "setting": "safety set, all doses, 5/11", "result": 45.5, "unit": "%"},
      {"measurement": "any grade TEAE: thrombocytopenia", "setting": "safety set, all doses, 5/11", "result": 45.5, "unit": "%"},
      {"measurement": "any grade TEAE: hypertriglyceridemia", "setting": "safety set, all doses, 6/11", "result": 54.5, "unit": "%"},
      {"measurement": "grade of most TEAEs", "setting": "safety set, n = 11", "result": "grade 1 or 2"}
    ]}
  ]
}
